From ChEMBL document CHEMBL1150763, “Discovery of imidazo[1,5-c]imidazol-3-ones: weakly basic, orally active factor Xa inhibitors” (J Med Chem, 2008)

Tests used:
[1] = physchem; conditions: buffer, pH 7.4
[2] = test system: Plasma; assay: Anticoagulant potency in human plasma assessed as concentration required to double the time to clot formation by PT assay; assay type: functional
In short: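 Human normal plasma mixed with compound dilutions in DMSO (1.5 µL into 48.5 µL), preincubated 4 min at 37 °C, clotting started with thromboplastin and timed on an automatic coagulometer. Prolongation relative to DMSO; concentration doubling clotting time derived by least-squares regression; mean of duplicates.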

[3] = test system: Plasma; assay: Anticoagulant potency in mouse plasma assessed as concentration required to double the time to clot formation by PT assay; assay type: functional
[4] = target: CYP3A4 (Homo sapiens, UniProt P08684); assay: Inhibition of CYP3A4 expressed in human B-lymphoblastoid cells at 10 uM; assay type: ADME, cell-based
In short: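 Recombinant CYP3A4 (10 nM, from CYP3A4-expressing human B-lymphoblastoid cells) incubated with 100 µM testosterone and 10 µM test compound for 30 min at 37 °C; 6β-hydroxytestosterone formation quantified by HPLC-UV.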

[5] = test system: Plasma; assay: Anticoagulant activity in mouse plasma assessed as ratio of prothrombin time in drug to untreated control at 30 mg/kg, po; assay type: functional
In short: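 Male ICR mice (30-35 g), fasted >12 h, dosed orally at 30 mg/kg as suspension in 0.5% methylcellulose; vehicle controls. Citrated aortic blood drawn 1 h post-dose under pentobarbital anaesthesia, spun 1000g 10 min to platelet-poor plasma. PT on 50 µL plasma preincubated 4 min at 37 °C, started with thromboplastin; clotting time expressed relative to control group (n = 3).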

[6] = Basicity, pKa by titration method; assay type: physicochemical
[7] = target: Coagulation factor X (Homo sapiens, UniProt P00742); assay: Inhibition of human factor 10a
[8] = test system: Rattus norvegicus; assay: Effect on bleeding time in Sprague-Dawley rat at 0.3 mg/kg, po; assay type: functional
In short: (§1)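 Male Sprague-Dawley rats (7 weeks old) dosed orally 18 h before measurement, then anesthetized with sodium pentobarbital. Tail transected 2-3 mm from the tip; blood blotted with filter paper every 30 s until bleeding stopped or 30 min elapsed. Bleeding time given as mean ± SEM, n = 6, compared with a vehicle group by one-tailed Shirley-Williams' test.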

[9] = test system: Rattus norvegicus; assay: Effect on bleeding time in Sprague-Dawley rat at 1 mg/kg, po; assay type: functional
In short: as §1

[10] = Total clearance in Sprague-Dawley rat in fed state at 0.3 mg, iv; assay type: ADME, organism-based; conditions: in vivo
In short: (§2)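 Male SD rats (8 weeks old) or cynomolgus monkeys, n = 3, given 0.3 mg/kg intravenously in DMA/PEG400. Blood sampled at 5, 10, 15, 30 min and 1, 2, 4, 8, 24 h (rat tail vein, monkey femoral vein); acetonitrile-deproteinized plasma diluted in pH 3.0 ammonium formate and quantified by LC/MS/MS.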

[11] = Cmax in Sprague-Dawley rat in fed state at 3 mg/kg, po; assay type: ADME, organism-based; parameters: dose 3 mg/kg, route oral; conditions: in vivo
In short: (§3)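 Male animals (SD rats 8 weeks old or cynomolgus monkeys, n = 3), fasted or fed, given 3 mg/kg orally as 0.5% methylcellulose suspension. Blood at 15, 30 min and 1, 2, 4, 8, 24 h (rat tail vein, monkey femoral vein); plasma deproteinized with acetonitrile, diluted in pH 3.0 ammonium formate, analysed by LC/MS/MS in positive ion mode.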

[12] = AUC (0 to 24 hrs) in cynomolgus monkey in fed state at 0.3 mg, iv; assay type: ADME, organism-based, Macaca fascicularis; parameters: dose 0.3 mg, time < 24 hr, route intravenous; conditions: plasma
In short: (§4)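 Male cynomolgus monkeys, n = 3, fasted or fed; single dose iv 0.3 mg/kg (DMA/PEG400) or po 3 mg/kg (0.5% methylcellulose suspension). Femoral-vein blood sampled 5 min–24 h after iv, 15 min–24 h after oral. Plasma deproteinized with acetonitrile, supernatant diluted in 0.01 mol/L HCO₂NH₄ pH 3.0, drug measured by LC/MS/MS.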

[13] = AUC (0 to 24 hrs) in Sprague-Dawley rat in fed state at 3 mg/kg, po; assay type: ADME, organism-based; parameters: time < 24 hr, dose 3 mg/kg, route oral; conditions: plasma
In short: (§5)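 Male SD (IGS) rats, 8 weeks old, n = 3, fasted or fed; dosed iv at 0.3 mg/kg in DMA/PEG400 or orally at 3 mg/kg as 0.5% methylcellulose suspension. Tail-vein blood drawn 5 min–24 h (iv) or 15 min–24 h (po). Plasma deproteinized with acetonitrile, diluted in 0.01 mol/L HCO₂NH₄ pH 3.0, and quantified by LC/MS/MS in positive ion mode.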

[14] = target: Plasminogen (Homo sapiens, UniProt P00747); assay: Inhibition of plasmin
[15] = Cmax in cynomolgus monkey in fed state at 3 mg/kg, po; assay type: ADME, organism-based, Macaca fascicularis; parameters: dose 3 mg/kg, route oral; conditions: in vivo
In short: as §3

[16] = target: Tissue-type plasminogen activator (Homo sapiens, UniProt P00750); assay: Inhibition of tPA
[17] = Tmax in Sprague-Dawley rat in fasted state at 3 mg/kg, po; assay type: ADME, organism-based; parameters: dose 3 mg/kg, route oral; conditions: in vivo
In short: as §3

[18] = Bioavailability in cynomolgus monkey in fed state at 3 mg/kg, po; assay type: ADME, organism-based, Macaca fascicularis; conditions: in vivo
In short: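 Male cynomolgus monkeys, fed, given 3 mg/kg orally as 0.5% methylcellulose suspension and 0.3 mg/kg iv in DMA/PEG400 (n = 3); femoral vein plasma sampled to 24 h, deproteinized with acetonitrile and quantified by LC/MS/MS.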

[19] = AUC (0 to 24 hrs) in cynomolgus monkey in fed state at 3 mg/kg, po; assay type: ADME, organism-based, Macaca fascicularis; parameters: time < 24 hr, dose 3 mg/kg, route oral; conditions: plasma
In short: as §4

[20] = Cmin in cynomolgus monkey in fed state at 0.3 mg, iv after 5 mins; assay type: ADME, organism-based, Macaca fascicularis; conditions: in vivo, read-out: Cmin
In short: as §2

[21] = test system: Rattus norvegicus; assay: Effect on bleeding time in Sprague-Dawley rat at 100 mg/kg, po; assay type: functional
In short: (§6)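 Male Sprague-Dawley rats (7 weeks old) dosed orally 30 min beforehand, then anaesthetized with pentobarbital; tail transected 2-3 mm from tip, blood blotted every 30 s until bleeding stopped or 30 min elapsed; mean ± SEM, n = 6.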

[22] = AUC (0 to 24 hrs) in Sprague-Dawley rat in fasted state at 3 mg/kg, po; assay type: ADME, organism-based; parameters: time < 24 hr, dose 3 mg/kg, route oral; conditions: plasma
In short: as §5

[23] = Mean residence time in Sprague-Dawley rat in fed state at 3 mg/kg, po; assay type: ADME, organism-based; parameters: dose 3 mg/kg, route oral; conditions: in vivo
In short: as §3

[24] = Cmin in Sprague-Dawley rat in fed state at 0.3 mg, iv after 5 mins; assay type: ADME, organism-based; conditions: in vivo, read-out: Cmin
In short: as §2

[25] = Bioavailability in Sprague-Dawley rat in fed state at 3 mg/kg, po; assay type: ADME, organism-based; conditions: in vivo
In short: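 Male SD (IGS) rats, 8 weeks old, n = 3, fed or fasted. Dosed iv at 0.3 mg/kg in DMA/PEG400 and po at 3 mg/kg as a 0.5% methylcellulose suspension. Tail-vein blood taken at 15, 30 min and 1, 2, 4, 8, 24 h after oral dosing (iv adds 5 and 10 min). Plasma deproteinized with acetonitrile and assayed by LC/MS/MS.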

[26] = target: Prothrombin (Homo sapiens, UniProt P00734); assay: Inhibition of thrombin
[27] = Total clearance in cynomolgus monkey in fed state at 0.3 mg, iv; assay type: ADME, organism-based, Macaca fascicularis; conditions: in vivo
In short: as §2

[28] = AUC (0 to 24 hrs) in Sprague-Dawley rat in fed state at 0.3 mg, iv; assay type: ADME, organism-based; parameters: time < 24 hr, dose 0.3 mg, route intravenous; conditions: plasma
In short: as §5

[29] = Tmax in Sprague-Dawley rat in fed state at 3 mg/kg, po; assay type: ADME, organism-based; parameters: dose 3 mg/kg, route oral; conditions: in vivo
In short: as §3

[30] = Volume of distribution in steady state in Sprague-Dawley rat in fed state at 0.3 mg, iv; assay type: ADME, organism-based; conditions: in vivo, read-out: Vdss
In short: as §2

[31] = Mean residence time in cynomolgus monkey in fed state at 3 mg/kg, po; assay type: ADME, organism-based, Macaca fascicularis; parameters: dose 3 mg/kg, route oral; conditions: in vivo
In short: as §3

[32] = Mean residence time in cynomolgus monkey in fed state at 0.3 mg, iv; assay type: ADME, organism-based, Macaca fascicularis; conditions: in vivo
In short: as §2

[33] = Mean residence time in Sprague-Dawley rat in fasted state at 3 mg/kg, po; assay type: ADME, organism-based; parameters: dose 3 mg/kg, route oral; conditions: in vivo
In short: as §3

[34] = Inhibition of trypsin
[35] = Tmax in cynomolgus monkey in fasted state at 3 mg/kg, po; assay type: ADME, organism-based, Macaca fascicularis; parameters: dose 3 mg/kg, route oral; conditions: in vivo
In short: as §3

[36] = Cmax in cynomolgus monkey in fasted state at 3 mg/kg, po; assay type: ADME, organism-based, Macaca fascicularis; parameters: dose 3 mg/kg, route oral; conditions: in vivo
In short: as §3

[37] = AUC (0 to 24 hrs) in cynomolgus monkey in fasted state at 3 mg/kg, po; assay type: ADME, organism-based, Macaca fascicularis; parameters: time < 24 hr, dose 3 mg/kg, route oral; conditions: plasma
In short: as §4

[38] = Tmax in cynomolgus monkey in fed state at 3 mg/kg, po; assay type: ADME, organism-based, Macaca fascicularis; parameters: dose 3 mg/kg, route oral; conditions: in vivo
In short: as §3

[39] = Cmax in Sprague-Dawley rat in fasted state at 3 mg/kg, po; assay type: ADME, organism-based; parameters: dose 3 mg/kg, route oral; conditions: in vivo
In short: as §3

[40] = Volume of distribution in steady state in cynomolgus monkey in fed state at 0.3 mg, iv; assay type: ADME, organism-based, Macaca fascicularis; conditions: in vivo, read-out: Vdss
In short: as §2

[41] = test system: Rattus norvegicus; assay: Effect on bleeding time in Sprague-Dawley rat at 30 mg/kg, po; assay type: functional
In short: as §6

[42] = Mean residence time in cynomolgus monkey in fasted state at 3 mg/kg, po; assay type: ADME, organism-based, Macaca fascicularis; parameters: dose 3 mg/kg, route oral; conditions: in vivo
In short: as §3

[43] = Mean residence time in Sprague-Dawley rat in fed state at 0.3 mg, iv; assay type: ADME, organism-based; conditions: in vivo
In short: as §2

Sequence of CYP3A4 (P08684 whole entry): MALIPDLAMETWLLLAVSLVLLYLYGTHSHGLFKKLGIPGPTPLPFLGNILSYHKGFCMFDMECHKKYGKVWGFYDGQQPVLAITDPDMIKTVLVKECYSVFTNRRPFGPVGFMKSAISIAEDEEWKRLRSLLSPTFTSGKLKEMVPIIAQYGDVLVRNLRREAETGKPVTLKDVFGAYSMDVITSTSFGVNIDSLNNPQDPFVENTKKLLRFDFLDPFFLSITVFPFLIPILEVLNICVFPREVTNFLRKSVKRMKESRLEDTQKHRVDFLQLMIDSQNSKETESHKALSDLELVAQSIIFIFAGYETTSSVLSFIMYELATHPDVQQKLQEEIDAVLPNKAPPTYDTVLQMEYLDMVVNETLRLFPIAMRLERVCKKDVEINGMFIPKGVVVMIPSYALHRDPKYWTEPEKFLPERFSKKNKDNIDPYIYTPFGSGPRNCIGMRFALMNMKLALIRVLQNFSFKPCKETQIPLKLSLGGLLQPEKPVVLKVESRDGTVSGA
Sequence of Coagulation factor X (P00742 41-179 limits assumed): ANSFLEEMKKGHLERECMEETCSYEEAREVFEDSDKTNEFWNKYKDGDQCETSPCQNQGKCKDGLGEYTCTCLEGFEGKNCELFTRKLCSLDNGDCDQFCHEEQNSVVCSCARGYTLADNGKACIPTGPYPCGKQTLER
Sequence of Coagulation factor X (P00742 235-488 limits assumed): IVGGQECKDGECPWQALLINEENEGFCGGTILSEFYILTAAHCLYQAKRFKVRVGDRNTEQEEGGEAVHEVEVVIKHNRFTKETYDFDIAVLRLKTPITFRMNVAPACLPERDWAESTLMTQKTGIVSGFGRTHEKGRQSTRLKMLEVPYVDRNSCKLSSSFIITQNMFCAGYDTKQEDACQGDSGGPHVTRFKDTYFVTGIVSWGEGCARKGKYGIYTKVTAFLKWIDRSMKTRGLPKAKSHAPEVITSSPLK
Sequence of Tissue-type plasminogen activator (P00750 whole entry): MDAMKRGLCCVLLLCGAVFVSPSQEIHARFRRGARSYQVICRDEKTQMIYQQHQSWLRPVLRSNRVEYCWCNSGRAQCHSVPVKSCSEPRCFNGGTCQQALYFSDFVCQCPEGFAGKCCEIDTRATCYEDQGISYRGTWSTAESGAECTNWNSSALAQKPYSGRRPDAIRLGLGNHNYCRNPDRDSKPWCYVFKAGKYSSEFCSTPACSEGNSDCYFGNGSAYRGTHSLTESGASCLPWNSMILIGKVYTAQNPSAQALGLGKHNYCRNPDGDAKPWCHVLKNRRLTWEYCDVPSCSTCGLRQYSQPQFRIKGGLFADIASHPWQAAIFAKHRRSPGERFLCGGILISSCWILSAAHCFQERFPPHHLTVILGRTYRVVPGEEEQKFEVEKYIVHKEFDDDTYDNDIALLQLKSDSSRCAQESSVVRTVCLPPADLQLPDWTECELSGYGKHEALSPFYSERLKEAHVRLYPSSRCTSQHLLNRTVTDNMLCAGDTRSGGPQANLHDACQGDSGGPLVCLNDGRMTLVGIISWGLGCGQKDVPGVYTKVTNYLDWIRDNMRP
Sequence of Plasminogen (P00747 97-580 limits assumed): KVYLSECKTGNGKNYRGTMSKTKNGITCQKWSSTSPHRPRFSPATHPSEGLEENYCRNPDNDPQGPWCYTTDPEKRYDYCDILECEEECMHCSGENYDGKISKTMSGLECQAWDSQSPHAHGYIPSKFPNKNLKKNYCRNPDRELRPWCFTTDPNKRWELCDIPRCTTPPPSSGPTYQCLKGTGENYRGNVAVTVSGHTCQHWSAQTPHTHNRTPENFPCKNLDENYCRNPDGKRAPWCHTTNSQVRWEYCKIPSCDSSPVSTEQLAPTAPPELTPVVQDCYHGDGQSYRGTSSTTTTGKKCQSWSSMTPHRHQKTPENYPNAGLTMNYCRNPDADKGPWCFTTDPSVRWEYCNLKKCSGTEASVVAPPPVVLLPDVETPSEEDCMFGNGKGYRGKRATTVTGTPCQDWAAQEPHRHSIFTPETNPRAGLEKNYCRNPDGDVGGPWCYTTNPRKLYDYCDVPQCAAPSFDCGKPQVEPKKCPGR
Sequence of Plasminogen (P00747 581-810 limits assumed): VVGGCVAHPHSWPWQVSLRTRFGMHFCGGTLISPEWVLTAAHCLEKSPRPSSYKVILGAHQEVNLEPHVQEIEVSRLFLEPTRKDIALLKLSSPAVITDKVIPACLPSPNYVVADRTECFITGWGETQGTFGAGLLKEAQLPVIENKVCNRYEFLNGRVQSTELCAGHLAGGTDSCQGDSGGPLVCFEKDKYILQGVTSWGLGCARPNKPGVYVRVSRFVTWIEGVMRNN

Cn1cncc1C1CCN(C(=O)CCS(=O)(=O)c2ccc3cc(Cl)ccc3c2)CC1
logD [1]: 2 | Activity [2]: 0.49 µM | Activity [3]: 2.7 µM | inhibition at 10 µM [4]: 82% | Ratio [5]: 1.2 | pKa [6]: 7.2 | IC50 [7]: 56 nM

CCc1nccn1C1CCN(C(=O)CCS(=O)(=O)c2ccc3cc(Cl)ccc3c2)CC1
Activity [2]: 1 µM | IC50 [7]: 160 nM

CC(=O)CC(c1ccccc1)c1c(O)c2ccccc2oc1=O (configuration not stated) [WARFARIN]
Time [8]: 445 s | Time [9]: 1590 s

Cc1ncc2n1C(=O)N(C1CCN(C(=O)CCS(=O)(=O)c3ccc4cc(Cl)ccc4c3)CC1)C2
clearance [10]: 20.8 mL/min/kg | Cmax [11]: 145 ng/mL | AUC(0-t) at 24 h [12]: 565 ng·h/mL | AUC(0-t) at 24 h [13]: 597 ng·h/mL | Ki [14]: > 60000 nM | logD [1]: 2.3 | Activity [2]: 1 µM | Cmax [15]: 269 ng/mL | Activity [3]: 2 µM | Ki [16]: > 60000 nM | Tmax [17]: 0.3 h | bioavailability [18]: 46% | AUC(0-t) at 24 h [19]: 2590 ng·h/mL | concentration at 5 min [20]: 612 ng/mL | Time [21]: 1040 s | AUC(0-t) at 24 h [22]: 417 ng·h/mL | MRT [23]: 3.6 h | concentration at 5 min [24]: 291 ng/mL | inhibition at 10 µM [4]: 23% | bioavailability [25]: 24% | Ki [26]: 6200 nM | clearance [27]: 9.02 mL/min/kg | AUC(0-t) at 24 h [28]: 245 ng·h/mL | Tmax [29]: 1.2 h | Vd [30]: 0.888 L/kg | MRT [31]: 7 h | MRT [32]: 1 h | MRT [33]: 1.5 h | Ki [34]: > 60000 nM | Tmax [35]: 0.8 h | Cmax [36]: 1200 ng/mL | AUC(0-t) at 24 h [37]: 2120 ng·h/mL | Tmax [38]: 2.3 h | Cmax [39]: 570 ng/mL | Vd [40]: 0.556 L/kg | Time [41]: 490 s | MRT [42]: 1.6 h | pKa [6]: 5 | MRT [43]: 0.7 h

Cc1nccn1CCC1CCN(C(=O)CCS(=O)(=O)c2ccc3cc(Cl)ccc3c2)CC1
logD [1]: 2.2 | Activity [2]: 0.91 µM | Activity [3]: 1.7 µM | inhibition at 10 µM [4]: 38% | Ratio [5]: 1.1 | pKa [6]: 7.9 | IC50 [7]: 37 nM
